Converted amounts (≈) assume the structure as drawn. Peptide text beside a SMILES is read from it. * marks the point of attachment. X2 = OC[C@H]1O[C@@H](n2cnc3c(N*)ncnc32)[C@@H](O)[C@@H]1O; X1 = O=c1nc(N*)ccn1[C@@H]1O[C@H](CO)[C@@H](O)[C@@H]1O
How the values were obtained:
[1] = tested on: Human immunodeficiency virus 1; assay: Antiviral activity against HIV1 3B infected in human CEM cells assessed as inhibition of virus-induced cytopathicity; assay type: functional, organism-based; settings: Human immunodeficiency virus 1, 3B, CCRF-CEM
Summary of the method: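 CEM cells (~4.5 × 10⁵/mL) were infected with HIV-1 IIIB at 100 CCID₅₀/mL and exposed to compound dilutions (final 0.62–2000 μM) at 37 °C. Giant cell formation was scored microscopically after 4–5 days. EC₅₀ is the concentration preventing syncytium formation by 50%.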

[2] = Solubility in water; assay type: physicochemical
Summary of the method: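 Excess solid was suspended in deionized water, sonicated 10 min at room temperature, equilibrated overnight at room temperature and centrifuged. Supernatant was diluted into a five-point standard curve range. Concentration came from HPLC peak area against a DMSO-dissolved standard of known concentration.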

Human alphaherpesvirus 1 [3] = assay: Antiviral activity against HSV1 KOS infected in HEL cells assessed as inhibition of virus-induced cytopathicity; assay type: functional, organism-based; settings: Human alphaherpesvirus 1, KOS
Summary of the method: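 HEL cell cultures in 96-well plates were infected with HSV-1 (KOS) at 100 CCID₅₀/mL in the presence or absence of compound.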

Dipeptidyl peptidase 4 = Dipeptidyl peptidase 4 (Homo sapiens, UniProt P27487); assay: Inhibition of human DPP4 from human Caco-2 cells; assay type: cell-based
Vaccinia virus [4] = assay: Antiviral activity against Vaccinia virus Lederle infected in HEL cells assessed as inhibition of virus-induced cytopathicity; assay type: functional, organism-based; settings: Orthopoxvirus vaccinia
Human alphaherpesvirus 1 [5] = assay: Antiviral activity against HSV1 KOS infected in HEL cells assessed as inhibition of virus-induced cytopathicity in presence of vildagliptin; assay type: functional, organism-based; settings: Human alphaherpesvirus 1, KOS
Summary of the method: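 HEL cells were infected with HSV-1 (KOS) at 100 CCID₅₀/mL with compound. The CD26 inhibitor vildagliptin (20 μM) was added once at the start of infection.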

Vaccinia virus [6] = assay: Antiviral activity against Vaccinia virus Lederle infected in HEL cells assessed as inhibition of virus-induced cytopathicity in presence of vildagliptin; assay type: functional, organism-based; settings: Orthopoxvirus vaccinia
CCRF-CEM = assay: Cytotoxicity against human CEM cells assessed as inhibition of cell proliferation after 48 hrs; assay type: functional, cell-based
HeLa = assay: Cytotoxicity against human HeLa cells assessed as inhibition of cell proliferation after 48 hrs; assay type: functional, cell-based
[7] = Stability assessed as 6-aminoquinoline formation in human recombinant CD26 measured within 4 hrs; assay type: ADME
Summary of the method: (§1)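 Prodrug (50 μM) in PBS with 0.1% DMSO was incubated at 37 °C with purified CD26 (1.5 mU) or 20% human or bovine serum in PBS. Samples taken at time points were quenched in cold methanol on ice, centrifuged at 4 °C and analyzed by RP-8 HPLC. Buffer A was 50 mM NaH₂PO₄ with 5 mM heptanesulfonic acid, pH 3.2; buffer B was acetonitrile.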

Serum [8] = assay: Stability in 20 % bovine serum assessed as 6-aminoquinoline formation within 4 hrs; assay type: ADME, cell-free, Bos taurus; settings: cattle; summary of the method: as §1
Serum [9] = assay: Stability in 20 % human serum assessed as 6-aminoquinoline formation within 4 hrs; assay type: ADME, cell-free; summary of the method: as §1
L1210 = assay: Cytotoxicity against mouse L1210 cells assessed as inhibition of cell proliferation after 48 hrs; assay type: functional, cell-based; settings: L1210, 48 h
Summary of the method: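 L1210 cells were seeded at (5–7.5) × 10⁴ cells/well in 200 μL wells with compound. Cell number was counted by Coulter counter after 48 h. IC₅₀ is the concentration inhibiting proliferation by 50%.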

Serum [10] = assay: Stability in 20 % human serum assessed as 6-aminoquinoline formation after 2 hrs; assay type: ADME, cell-free; summary of the method: as §1
Serum [11] = assay: Stability in 20 % bovine serum assessed as 6-aminoquinoline formation after 2 hrs; assay type: ADME, cell-free, Bos taurus; settings: cattle; summary of the method: as §1

Chain of Dipeptidyl peptidase 4 (P27487 whole entry): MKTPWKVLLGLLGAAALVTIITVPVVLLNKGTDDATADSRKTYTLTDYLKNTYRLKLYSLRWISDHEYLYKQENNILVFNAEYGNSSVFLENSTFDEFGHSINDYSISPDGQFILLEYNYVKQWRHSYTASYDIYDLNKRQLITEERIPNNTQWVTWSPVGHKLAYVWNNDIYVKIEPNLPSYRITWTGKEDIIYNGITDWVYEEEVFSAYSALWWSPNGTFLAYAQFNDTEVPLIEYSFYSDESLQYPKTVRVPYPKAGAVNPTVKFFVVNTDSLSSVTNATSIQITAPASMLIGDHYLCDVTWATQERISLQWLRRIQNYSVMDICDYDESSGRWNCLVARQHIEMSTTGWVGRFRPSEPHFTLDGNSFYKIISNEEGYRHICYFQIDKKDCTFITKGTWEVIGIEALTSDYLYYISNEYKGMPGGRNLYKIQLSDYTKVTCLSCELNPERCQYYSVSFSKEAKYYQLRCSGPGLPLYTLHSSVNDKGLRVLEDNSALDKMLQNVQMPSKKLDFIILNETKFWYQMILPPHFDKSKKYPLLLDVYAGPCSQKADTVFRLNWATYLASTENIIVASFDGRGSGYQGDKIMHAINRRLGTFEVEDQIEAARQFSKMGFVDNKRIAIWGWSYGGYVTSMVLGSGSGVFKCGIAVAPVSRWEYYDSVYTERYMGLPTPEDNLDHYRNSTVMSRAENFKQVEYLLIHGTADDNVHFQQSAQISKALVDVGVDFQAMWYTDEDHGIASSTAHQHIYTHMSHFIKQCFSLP

CC(C)(C)[Si](C)(C)OC[C@H]1O[C@@H](n2ccc(N)nc2=O)[C@@H](O)[C@@H]1O[Si](C)(C)C(C)(C)C
EC50 [1]: 70 nM

N[C@@H](CC(=O)O)C(=O)N1CCC[C@H]1C(=O)Nc1ccc2ncccc2c1
solubility [2]: 47.8 mg/mL (≈ 134 mM)

Nc1ncnc2c1ncn2[C@@H]1O[C@H](CO)[C@@H](O)[C@@H]1O [VIDARABINE]
EC50 (Human alphaherpesvirus 1 [3]): 35000 nM | IC50 (Dipeptidyl peptidase 4): 62 nM | EC50 (Vaccinia virus [4]): 8300 nM | EC50 (Human alphaherpesvirus 1 [5]): 42000 nM | EC50 (Vaccinia virus [6]): 10000 nM

CC(C)[C@H](N)C(=O)N1CCC[C@H]1C(=O)N[C@H](C(=O)N1CCC[C@H]1C(=O)Nc1ccn([C@@H]2O[C@H](CO)[C@@H](O)[C@@H]2O)c(=O)n1)C(C)C (H-VPVP-X1)
IC50 (CCRF-CEM): 57 nM | IC50 (HeLa): 630 nM | Activity [7]: 80% | Activity (Serum [8]): 80% | Activity (Serum [9]): 80% | IC50 (L1210): 100 nM

Nc1ccn([C@@H]2O[C@H](CO)[C@@H](O)[C@@H]2O)c(=O)n1 [CYTARABINE]
IC50 (HeLa): 260 nM

CC(C)[C@H](N)C(=O)N1CCC[C@H]1C(=O)N[C@H](C(=O)N1CCC[C@H]1C(=O)Nc1ncnc2c1ncn2[C@@H]1O[C@H](CO)[C@@H](O)[C@@H]1O)C(C)C (H-VPVP-X2)
EC50 (Human alphaherpesvirus 1 [3]): 54000 nM | EC50 (Vaccinia virus [4]): 16000 nM | EC50 (Human alphaherpesvirus 1 [5]): 238000 nM | solubility [2]: 34.7 mg/mL (≈ 52.7 mM) | EC50 (Vaccinia virus [6]): 135000 nM

Nc1ccc2ncccc2c1
solubility [2]: 7.01 mg/mL (≈ 48.6 mM)

CC(C)[C@H](N)C(=O)N[C@@H](C)C(=O)N[C@H](C(=O)N1CCC[C@H]1C(=O)Nc1ccn([C@@H]2O[C@H](CO)[C@@H](O)[C@@H]2O)c(=O)n1)C(C)C (H-VAVP-X1)
IC50 (CCRF-CEM): 50 nM | IC50 (HeLa): 560 nM | IC50 (L1210): 82 nM

Cc1cn([C@@H]2O[C@H](CO[Si](C)(C)C(C)(C)C)[C@@]3(OS(=O)(=O)C=C3N)[C@H]2O[Si](C)(C)C(C)(C)C)c(=O)nc1NC(=O)[C@@H]1CCCN1C(=O)[C@@H](NC(=O)[C@@H]1CCCN1C(=O)[C@@H](N)C(C)C)C(C)C
Activity (Serum [10]): 20% | Activity (Serum [11]): 40%

CC(C)[C@H](N)C(=O)N1CCC[C@H]1C(=O)Nc1ccc2ncccc2c1
solubility [2]: 33.2 mg/mL (≈ 97.5 mM)

From ChEMBL document CHEMBL1156792, “Application of the dipeptidyl peptidase IV (DPPIV/CD26) based prodrug approach to different amine-containing drugs” (J Med Chem, 2010)
